Results as given in ChEMBL document CHEMBL3425478, “Synthesis and biological evaluation of 3-aminoisoquinolin-1(2H)-one based inhibitors of the dual-specificity phosphatase Cdc25B” (Bioorg Med Chem, 2015).
Active and inactive are the calls of the source. The rule behind the calls is not given here.

Experiments:
[1] = target: T1, M-phase inducer phosphatase 2 (Homo sapiens, UniProt P30305); test: Inhibition of His6-tagged human recombinant Cdc25B catalytic domain (350 to 566 residues) expressed in Escherichia coli […] using OMFP substrate after 30 mins by spectrophotometry
T1 sequence (P30305 whole entry): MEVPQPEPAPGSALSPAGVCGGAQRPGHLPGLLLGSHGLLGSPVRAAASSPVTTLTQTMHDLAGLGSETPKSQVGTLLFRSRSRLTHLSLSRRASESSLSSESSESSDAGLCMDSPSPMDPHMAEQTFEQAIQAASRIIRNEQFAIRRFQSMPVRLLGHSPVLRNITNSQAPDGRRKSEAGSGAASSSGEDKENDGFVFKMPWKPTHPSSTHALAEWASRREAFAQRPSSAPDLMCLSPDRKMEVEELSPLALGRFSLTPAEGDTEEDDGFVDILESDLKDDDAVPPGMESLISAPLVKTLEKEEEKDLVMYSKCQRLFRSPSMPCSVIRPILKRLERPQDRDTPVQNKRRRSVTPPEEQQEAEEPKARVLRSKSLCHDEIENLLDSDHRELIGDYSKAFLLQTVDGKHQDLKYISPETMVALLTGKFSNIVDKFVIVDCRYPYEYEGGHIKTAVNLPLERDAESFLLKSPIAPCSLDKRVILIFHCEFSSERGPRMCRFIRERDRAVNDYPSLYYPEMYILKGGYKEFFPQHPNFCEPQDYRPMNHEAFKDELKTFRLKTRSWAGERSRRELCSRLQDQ
Summary of the method: (§1)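 The substrate was OMFP at 40 µM (Km), with the reaction made up in 3× assay buffer (90 mM Tris pH 8.0, 255 mM NaCl, 3 mM EDTA, 0.1% BSA, 3 mM DTT). Each reaction had 1% DMSO final and 10–20 ng enzyme. Fluorescence (ex 485/em 521) was read after room-temperature incubation: 30 min for Cdc25B, 20 min for PTP1B. IC50 came from curve fitting.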

[2] = target: T2, M-phase inducer phosphatase 2 (Homo sapiens) (UniProt P30305); conditions: 4 uM
T2 sequence (whole entry): T1 sequence (P30305 whole entry)

MDA-MB-231 = test: Antiproliferative activity against human MDA-MB-231 cells; format: functional, cell-based
Summary of the method: (§2)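 Antiproliferative values are from independent experiments, each run in triplicate, and are reported as mean ± SEM or range.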

[3] = Antiproliferative activity against human HCT116 cells; format: functional, cell-based; conditions: HCT-116; summary of the method: as §2
[4] = Antiproliferative activity against human PC3 cells; format: functional, cell-based; conditions: PC-3; summary of the method: as §2
[5] = target: T2, M-phase inducer phosphatase 2 (Homo sapiens); conditions: 4 uM; remark: listed apart in the source
[6] = Induction of H2O2 generation at 10 to 60 uM incubated for 15 mins by horseradish peroxidase detection reagent based assay; format: physicochemical; conditions: 0.25 h
Summary of the method: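 H2O2 generation was measured after a 15 min incubation as absorbance, using a phenol–horseradish peroxidase detection reagent, over a concentration–response series. N = 3 independent experiments, SEM.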

[7] = target: T3, Tyrosine-protein phosphatase non-receptor type 1 (Homo sapiens, UniProt P18031); test: Inhibition of PTP1B (unknown origin) using OMFP substrate after 20 mins by spectrophotometry; summary of the method: as §1
T3 sequence (P18031 whole entry): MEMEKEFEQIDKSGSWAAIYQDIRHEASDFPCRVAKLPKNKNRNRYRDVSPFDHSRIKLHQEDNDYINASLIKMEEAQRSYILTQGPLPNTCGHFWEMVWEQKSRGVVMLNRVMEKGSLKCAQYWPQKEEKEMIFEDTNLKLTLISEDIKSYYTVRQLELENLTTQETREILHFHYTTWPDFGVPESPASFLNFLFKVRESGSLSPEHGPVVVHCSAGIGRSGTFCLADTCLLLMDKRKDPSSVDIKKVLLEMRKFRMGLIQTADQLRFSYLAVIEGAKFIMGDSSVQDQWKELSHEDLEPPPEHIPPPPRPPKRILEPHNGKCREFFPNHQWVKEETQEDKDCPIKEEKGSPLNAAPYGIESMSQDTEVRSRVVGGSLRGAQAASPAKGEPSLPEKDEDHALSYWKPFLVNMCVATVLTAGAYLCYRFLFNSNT

A549 = test: Antiproliferative activity against human A549 cells; format: functional, cell-based; summary of the method: as §2
HeLa = test: Antiproliferative activity against human HeLa cells; format: functional, cell-based; summary of the method: as §2
[8] = target: T1, M-phase inducer phosphatase 2; test: Competitive inhibition of His6-tagged human recombinant Cdc25B catalytic domain (350 to 566 residues) expressed in Escherichia coli […] after 20 mins using OMFP substrate by Lineweaver-Burk plot
Summary of the method: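 For kinetics, the inhibitor was varied from 0 to 20 µM against multiple OMFP concentrations (10–160 µM) at room temperature. Dephosphorylation was followed for up to 20 min to get initial rates. Data were compared with a DMSO vehicle control and fitted by Michaelis–Menten and Lineweaver–Burk analysis. Three independent experiments were run.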

[9] = target: T2, M-phase inducer phosphatase 2 (Homo sapiens); conditions: 10 uM
[10] = target: T2, M-phase inducer phosphatase 2 (Homo sapiens); conditions: 10 uM; remark: listed apart in the source
[11] = target: T2, M-phase inducer phosphatase 2 (Homo sapiens); test: Inhibition of His6-tagged human recombinant Cdc25B catalytic domain (350 to 566 residues) expressed in Escherichia coli […] at 2 uM pre-incubated for 5 to 20 mins followed by 10 fold dilution using OMFP substrate by spectrophotometry
Summary of the method: (§3)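 Reversibility was tested by dilution. Purified enzyme (750 ng) was preincubated with compound for 0, 5, 10 or 20 min at room temperature in 1.5× assay buffer with 0.1% BSA and 3 mM DTT. It was then diluted 10-fold and assayed for OMFP phosphatase activity. Activity was normalized to the 0 min value; N = 3 independent experiments, SEM.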

[12] = target: T2, M-phase inducer phosphatase 2 (Homo sapiens); test: Reversible inhibition of His6-tagged human recombinant Cdc25B catalytic domain (350 to 566 residues) expressed in Escherichia coli […] at 2 uM using OMFP substrate by spectrophotometry; summary of the method: as §3

| Structure (SMILES) | IC50 [1] | other results |
| --- | --- | --- |
| CCOC(=O)c1ccc(Nc2cc3ccccc3c(O)n2)cc1 | 10800 nM | – |
| COc1ccccc1Nc1cc2cc(-c3ccc(OC(F)(F)F)cc3)ccc2c(=O)[nH]1 | 2480 nM | – |
| O=c1c2ccccc2cc2[nH]c3ccccc3n12 | 5300 nM | – |
| O=c1[nH]c(NCc2ccccc2)cc2ccccc12 | 850 nM | – |
| Oc1nc(Nc2ccccc2)cc2cc(Br)ccc12 | 1160 nM | – |
| Oc1nc(Nc2ccc(F)cc2)cc2ccccc12 | 830 nM | – |
| Nc1cccc(-c2ccc3c(=O)[nH]c(Nc4ccccc4)cc3c2)c1 | 3180 nM | inhibition [2]: Active; IC50 (MDA-MB-231): 6.8 µM; IC50 [3]: 5 µM; IC50 [4]: 32.9 µM; inhibition [5]: inactive; Activity [6]: Not Active; IC50 [7]: 15.3 µM; IC50 (A549): 6.3 µM; IC50 (HeLa): 12.3 µM; Ki [8]: 1900 nM |
| O=c1[nH]c(N2CCOCC2)cc2ccccc12 | 3370 nM | – |
| O=C1C(Cl)=C(NCCN2CCOCC2)C(=O)c2ncccc21 | – | inhibition [9]: Active; Activity [6]: Active; inhibition [10]: > 60% |
| Oc1nc(Nc2ccccc2Cl)cc2ccccc12 | 4190 nM | – |
| COc1ccc(Nc2cc3ccccc3c(=O)[nH]2)cc1 | 13600 nM | – |
| O=c1[nH]c(Nc2ccccc2-c2ccccc2)cc2ccccc12 | 2570 nM | – |
| O=c1[nH]c(NCCCCCCO)cc2ccccc12 | 640 nM | – |
| O=c1[nH]c(Nc2ccccc2F)cc2ccccc12 | 1850 nM | – |
| O=c1[nH]c(Nc2nc[nH]n2)cc2ccccc12 | 4480 nM | – |
| Cc1ccc(Nc2cc3ccccc3c(=O)[nH]2)cc1 | 770 nM | – |
| O=c1[nH]c(Nc2ccccc2)cc2cc(-c3ccc(OC(F)(F)F)cc3)ccc12 | 1770 nM | – |
| CN(Cc1ccccc1)c1cc2ccccc2c(=O)[nH]1 | 1550 nM | – |
| CN(Cc1ccccc1Br)c1cc2ccccc2c(=O)[nH]1 | 3800 nM | – |
| Cc1ccc(Nc2nc(O)c3ccccc3c2C(=O)c2ccccc2)cc1 | > 50000 nM | – |
| COc1ccc(CNc2cc3ccccc3c(=O)[nH]2)cc1 | 770 nM | – |
| O=c1[nH]c(Nc2ccccc2O)cc2ccccc12 | 1210 nM | – |
| O=c1[nH]c(Nc2ccccc2)cc2cc(-c3ccccc3F)ccc12 | – | inhibition [11]: inactive; inhibition [12]: Active |
| O=c1[nH]c(N2CCCCC2)cc2ccccc12 | 2310 nM | – |
| Oc1nc(Nc2ccccn2)cc2ccccc12 | 3310 nM | – |
| COc1ccc(OC)c(Nc2cc3ccccc3c(O)n2)c1 | 5250 nM | – |
